Experimental data from paper PMC11255784 (RSC Advances, 2024).

What was measured:
[1] = tested on: Mtb H37Rv strain; assay: Anti-TB activity, Microplate Alamar Blue Assay; assay type: cell-based, Mycobacterium tuberculosis; settings: MABA, triplicates
[2] = tested on: HEK293T cells; assay: Cytotoxicity studies on HEK293T cell line; assay type: cell-based, human; settings: for Selective index (SI): HEK293T IC50 versus MIC against Mtb H37Rv; for IC50: Homo sapiens, HEK-293T, read-out: IC50 (HEK293T)
Outline: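 Normal human embryonic kidney HEK293T cells were exposed to test compounds over a dose range of 7 to 2000 μM, and cell proliferation was read as OD at 450 nm to give IC50.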

[3] = tested on: Mtb H37Rv; settings: cited from earlier work
[4] = Mycobacterium tuberculosis, H37RV

Row | Compound | MIC [1, 4] | other results
1 | 2-(4-(Phenylglycyl) piperazin-1-yl)-1,8-naphthyridine-3-carbonitrile [ANC-1] | – | MIC [1]: 25 µg/mL; MIC ([1]; value in brackets): 67.12 µM
2 | N#Cc1cc2cccnc2nc1N1CCN(CC(=O)Nc2ccccc2)CC1 [ANA-1, 2-(4-(3-Cyano-1,8-naphthyridin-2-yl)piperazin-1-yl)-N-phenylacetamide] | 12.5 µg/mL | Selective index (SI) [2]: 17; IC50 [2]: 580 ± 20.2 µM
3 | CCc1ccc(NC(=O)CN2CCN(c3nc4ncccc4cc3C#N)CC2)cc1 [ANA-2, 2-(4-(3-Cyano-1,8-naphthyridin-2-yl)piperazin-1-yl)-N-(4-ethylphenyl)acetamide] | 25 µg/mL | –
4 | Cc1ccc(NC(=O)CN2CCN(c3nc4ncccc4cc3C#N)CC2)cc1C [ANA-3, 2-(4-(3-Cyano-1,8-naphthyridin-2-yl)piperazin-1-yl)-N-(3,4-dimethylphenyl)acetamide] | 25 µg/mL | –
5 | N#Cc1cc2cccnc2nc1N1CCN(CC(=O)Nc2ccc(F)cc2)CC1 [ANA-4, 2-(4-(3-Cyano-1,8-naphthyridin-2-yl)piperazin-1-yl)-N-(4-fluorophenyl)acetamide] | 25 µg/mL | –
6 | N#Cc1cc2cccnc2nc1N1CCN(CC(=O)Nc2ccc(Br)cc2)CC1 [ANA-5, N-(4-Bromophenyl)-2-(4-(3-cyano-1,8-naphthyridin-2-yl)piperazin-1-yl)acetamide] | 25 µg/mL | –
7 | N#Cc1cc2cccnc2nc1N1CCN(CC(=O)Nc2ccccc2F)CC1 [ANA-6, 2-(4-(3-Cyano-1,8-naphthyridin-2-yl)piperazin-1-yl)-N-(2-fluorophenyl)acetamide] | 12.5 µg/mL | Selective index (SI) [2]: 23; IC50 [2]: 753 ± 7.63 µM
8 | N#Cc1cc2cccnc2nc1N1CCN(CC(=O)Nc2ccccc2[N+](=O)[O-])CC1 [ANA-7, 2-(4-(3-Cyano-1,8-naphthyridin-2-yl)piperazin-1-yl)-N-(2-nitrophenyl)acetamide] | 12.5 µg/mL | Selective index (SI) [2]: 19; IC50 [2]: 571.2 ± 4.45 µM
9 | N#Cc1cc2cccnc2nc1N1CCN(CC(=O)Nc2cccc(C(F)(F)F)c2)CC1 [ANA-8, 2-(4-(3-Cyano-1,8-naphthyridin-2-yl)piperazin-1-yl)-N-(3(trifluoromethyl)phenyl)acetamide] | 12.5 µg/mL | –
10 | N#Cc1cc2cccnc2nc1N1CCN(CC(=O)Nc2ccc(F)c(F)c2)CC1 [ANA-9, 2-(4-(3-Cyano-1,8-naphthyridin-2-yl)piperazin-1-yl)-N-(3,4-difluorophenyl)acetamide] | 25 µg/mL | –
11 | N#Cc1cc2cccnc2nc1N1CCN(CC(=O)Nc2cccc([N+](=O)[O-])c2)CC1 [ANA-10, 2-(4-(3-Cyano-1,8-naphthyridin-2-yl)piperazin-1-yl)-N-(3-nitrophenyl)acetamide] | 12.5 µg/mL | –
12 | N#Cc1cc2cccnc2nc1N1CCN(CC(=O)Nc2ccc([N+](=O)[O-])cc2)CC1 [ANA-11, 2-(4-(3-Cyano-1,8-naphthyridin-2-yl)piperazin-1-yl)-N-(4-nitrophenyl)acetamide] | 25 µg/mL | –
13 | N#Cc1cc2cccnc2nc1N1CCN(C(=O)c2ccc([N+](=O)[O-])o2)CC1 [ANA-12, 2-(4-(5-Nitrofuran-2-carbonyl)piperazin-1-yl)-1,8-naphthyridine-3-carbonitrile] | 6.25 µg/mL | Selective index (SI) [2]: 27; IC50 [2]: 451 ± 20.2 µM
14 | CCc1ccc(NCC(=O)N2CCN(c3nc4ncccc4cc3C#N)CC2)cc1 [ANC-2, 2-(4-((4-Ethylphenyl)glycyl)piperazin-1-yl)-1,8-naphthyridine-3-carbonitrile] | 12.5 µg/mL | Selective index (SI) [2]: 11; IC50 [2]: 330 ± 3.4 µM
15 | Cc1ccc(NCC(=O)N2CCN(c3nc4ncccc4cc3C#N)CC2)cc1C [ANC-3, 2-(4-((3,4-Dimethylphenyl)glycyl)piperazin-1-yl)-1,8-naphthyridine-3-carbonitrile] | 50 µg/mL | –
16 | N#Cc1cc2cccnc2nc1N1CCN(C(=O)CNc2ccc(F)cc2)CC1 [ANC-5, 2-(4-((4-Fluorophenyl)glycyl)piperazin-1-yl)-1,8-naphthyridine-3-carbonitrile] | 25 µg/mL | –

Row | Compound | MIC [1, 4] | other results
17 | N#Cc1cc2cccnc2nc1N1CCN(C(=O)CNc2ccc(Cl)cc2)CC1 [ANC-6, 2-(4-((4-Chlorophenyl)glycyl)piperazin-1-yl)-1,8-naphthyridine-3-carbonitrile] | 25 µg/mL | –
18 | N#Cc1cc2cccnc2nc1N1CCN(C(=O)CNc2ccc(Br)cc2)CC1 [ANC-7, 2-(4-((4-Bromophenyl)glycyl)piperazin-1-yl)-1,8-naphthyridine-3-carbonitrile] | 25 µg/mL | –
19 | N#Cc1cc2cccnc2nc1N1CCN(C(=O)CNc2ccccc2F)CC1 [ANC-8, 2-(4-((2-Fluorophenyl)glycyl)piperazin-1-yl)-1,8-naphthyridine-3-carbonitrile] | 25 µg/mL | –
20 | N#Cc1cc2cccnc2nc1N1CCN(C(=O)CNc2ccccc2I)CC1 [ANC-9, 2-(4-((2-Iodophenyl)glycyl)piperazin-1-yl)-1,8-naphthyridine-3-carbonitrile] | 25 µg/mL | –
21 | N#Cc1cc2cccnc2nc1N1CCN(C(=O)CNc2ccc(Br)cc2[N+](=O)[O-])CC1 [ANC-10, 2-(4-((4-Bromo-2-nitrophenyl)glycyl)piperazin-1-yl)-1,8-naphthyridine-3-carbonitrile] | > 50 µg/mL | –
22 | N#Cc1cc2cccnc2nc1N1CCN(C(=O)CNc2cccc(Cl)c2)CC1 [ANC-11, 2-(4-((3-Chlorophenyl)glycyl)piperazin-1-yl)-1,8-naphthyridine-3-carbonitrile] | 50 µg/mL | –
23 | N#Cc1cc2cccnc2nc1N1CCN(C(=O)CNc2cccc(C(F)(F)F)c2)CC1 [ANC-12, 2-(4-((3-(Trifluoromethyl)phenyl)glycyl)piperazin-1-yl)-1,8-naphthyridine-3-carbonitrile] | 25 µg/mL | –
24 | N#Cc1cc2cccnc2nc1N1CCN(C(=O)CNc2ccc(Cl)cc2Cl)CC1 [ANC-13, 2-(4-((2,4-Dichlorophenyl)glycyl)piperazin-1-yl)-1,8-naphthyridine-3-carbonitrile] | 50 µg/mL | –
25 | N#Cc1cc2cccnc2nc1N1CCN(C(=O)CNc2ccc(F)c(F)c2)CC1 [ANC-14, 2-(4-((3,4-Difluorophenyl)glycyl)piperazin-1-yl)-1,8-naphthyridine-3-carbonitrile] | > 50 µg/mL | –
26 | N#Cc1cc2cccnc2nc1N1CCNCC1 [ANI-1, 2-(Piperazin-1-yl)-1,8-naphthyridine-3-carbonitrile] | 25 µg/mL | –
27 | N#Cc1cc2cccnc2nc1N1CCN(C(=O)CCl)CC1 [ANI-2, 2-(4-(2-Chloroacetyl)piperazin-1-yl)-1,8-naphthyridine-3-carbonitrile] | 25 µg/mL | –
28 | CC[C@@H](CO)NCCN[C@@H](CC)CO [Ethambutol, reference compound] | 6.25 µg/mL | –
29 | NNC(=O)c1ccncc1 [Isoniazid, reference compound] | 0.36 µg/mL | –
30 | CO[C@H]1/C=C/O[C@@]2(C)Oc3c(C)c(O)c4c(O)c(c(/C=N/N5CCN(C)CC5)c(O)c4c3C2=O)NC(=O)/C(C)=C\C=C\[C@H](C)[C@H](O)[C@@H](C)[C@@H](O)[C@@H](C)[C@H](OC(C)=O)[C@@H]1C [Rifampicin, reference compound] | 3.13 µg/mL | inhibition against Mtb H37Rv [3]: 98%
31 | Nc1ccc(C(=O)O)c(O)c1 [p-Amino salicylic acid, reference compound] | 12.5 µg/mL | –
